# Bioassay records deposited in PubChem BioAssay by The Scripps Research Institute Molecular Screening Center.
# ARFGAP1 inhibitor: inhibitors of rat ARFGAP1 GAP activity, primary screen, biochemical, fluorescence polarization, GDP tracer; 0.26% of 360,000 active; inhibition, % at 16.5 µM; ADP-ribosylation factor GTPase-activating protein 1 (Rattus norvegicus), Q62848; AID 651572, 2012; Arfgap1-stimulated ARF1 GTP hydrolysis, GDP FP detection;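 active means inhibition above a per-plate limit, mean inhibition of low control wells plus 3 SD, cut at about 25% in these data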
#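 System: truncated rat Arfgap1 GAP domain / Benchmarks: high control wells lacking Arfgap1, low control full reaction with DMSO / Times: compound-enzyme preincubation 20 min, reaction 120 min, detection 60 min, 25 °C / Repeats: one replicate per compound / Also added: human ARF1(Δ1-17)-GTP substrate / Measured by: Tracer-displacement fluorescence polarization with EDTA stop, 620/688 nm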
# PAFAH1B2 inh: PAFAH1B2 enzyme inhibitors, primary screen, biochemical, fluorescence polarization, human; Platelet-activating factor acetylhydrolase IB subunit alpha2 (Homo sapiens), P68402; recombinant PAFAH1B2, FP-rhodamine activity probe; inhibition, % at 3.39 µM; 1.2% of 340,000 active; AID 492953, 2010;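 active means inhibition above the mean of all tested compounds plus 3 SD, cut at about 24% in these data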
# ASAP1 GAP inh: inhibitors of human ASAP1 ArfGAP activity, primary screen, biochemical, fluorescence polarization | Arf-GAP with SH3 domain, ANK repeat and PH domain-containing protein 1 (Homo sapiens), … | ASAP1-stimulated ARF1 GTP hydrolysis, GDP FP detection | inhibition, % at 16.5 µM | 0.19% of 360,000 active | AID 624377, 2012; in the data active means inhibition above about 25%
# Target sequence (Q9ULH1 325-724 limits assumed): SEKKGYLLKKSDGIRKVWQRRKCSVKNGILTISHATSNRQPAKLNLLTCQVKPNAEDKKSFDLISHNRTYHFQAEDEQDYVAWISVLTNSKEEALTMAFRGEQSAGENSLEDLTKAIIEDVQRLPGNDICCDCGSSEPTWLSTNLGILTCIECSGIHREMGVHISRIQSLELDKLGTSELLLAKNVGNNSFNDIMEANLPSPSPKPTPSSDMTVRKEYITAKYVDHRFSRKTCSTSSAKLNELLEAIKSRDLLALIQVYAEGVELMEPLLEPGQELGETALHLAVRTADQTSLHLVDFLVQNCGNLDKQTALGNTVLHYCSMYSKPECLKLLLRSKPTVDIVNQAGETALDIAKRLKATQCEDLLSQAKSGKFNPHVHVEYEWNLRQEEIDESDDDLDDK
# PAFAH2 inh: PAFAH2 enzyme inhibitors, primary screen, biochemical, fluorescence polarization, human; Platelet-activating factor acetylhydrolase 2, cytoplasmic (Homo sapiens), Q99487; recombinant PAFAH2, FP-rhodamine activity probe; inhibition, % at 3.39 µM; 0.99% of 340,000 active; AID 492956, 2010;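 active means inhibition above the mean over all tested compounds plus 3 SD, cut at about 30% in these data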;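 further: inhibitors block probe labeling of enzyme so polarization drops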
# pPAFAH inh: pPAFAH enzyme inhibitors, primary screen, biochemical, fluorescence polarization, human; Platelet-activating factor acetylhydrolase (Homo sapiens), Q13093; inhibition, % at 3.39 µM; recombinant pPAFAH, FP-rhodamine probe fluorescence polarization; 1.5% of 330,000 active;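 active means inhibition above the mean inhibition across the screen plus 3 SD, cut at about 25% in these data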;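 further: inhibitors block binding of the rhodamine activity-based probe so polarization drops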
# PAFAH1B3 inh: PAFAH1B3 enzyme inhibitors, primary screen, biochemical, fluorescence polarization, human; Platelet-activating factor acetylhydrolase IB subunit alpha1 (Homo sapiens), Q15102; recombinant PAFAH1B3, FP-rhodamine probe; inhibition, % at 3.39 µM; 0.28% of 340,000 active;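 active means inhibition above the screen-wide average of all tested compounds plus 3 SD, cut at about 25% in these data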
# Hits are given with their value; i = inactive; nt = not tested or not shown. A selection: hits, their analogues and other compounds. The true share with any hit is near 2.7%.
SMILES,ARFGAP1 inhibitor,PAFAH1B2 inh,ASAP1 GAP inh,PAFAH2 inh,pPAFAH inh,PAFAH1B3 inh
CCOC(=O)C1=C(C(=O)OCC)C2N(Cc3ccc(C(F)(F)F)cc3)c3ccccc3[C@@]23C[C@@H](C(=O)OC)N(S(=O)(=O)c2cccs2)C3=N1 (stereo partly drawn),i,nt,i,nt,nt,nt
COc1ccccc1Cn1c(-c2ccccc2OC)nc2ccccc21,i,i,i,i,27.2,i
CN(Cc1nc(-c2cnccn2)no1)CC1(c2ccccc2)CC1(C)C (stereo not drawn),i,25.7,i,i,i,i
O=S(=O)(NCCSc1ccccn1)c1ccc(Br)cc1,i,25,i,i,i,i
Nc1[nH]ncc1-c1ccc(F)cc1,i,i,i,i,29.8,i
Cc1ccc(C2c3c(n[nH]c3C)C(=O)N2Cc2ccccc2)cc1 (stereo not drawn),i,nt,i,nt,nt,nt
Cc1ccc(CN2CC(N3CCC[C@@H]3C)CS2(=O)=O)cc1 (stereo partly drawn),i,nt,i,nt,nt,nt
COCCn1c(N)c(S(=O)(=O)c2cccs2)c2nc3ccccc3nc21,i,24.7,i,i,i,47.7
NC(=O)c1ncn([C@@H]2O[C@H](C(=O)N[C@H](Cc3c[nH]c4ccccc34)C(=O)N3CCN(CC(=O)N4CCCC4)CC3)[C@@H](O)[C@H]2O)n1,i,nt,i,nt,nt,nt
C=CCC(CC=C)(NC(=O)c1ccccc1C)c1ccccc1,i,25,i,i,i,i
COC(=O)c1ccc(C(=O)N2CCCC(Nc3ccc(C(C)C)cc3)C2)cc1 (stereo not drawn),i,i,i,i,i,i
ONC(=Nc1ccc(Cl)cc1)c1ccccc1,i,36.0,i,i,i,i
COC(=O)[C@]12C[C@H](CC(=O)N3CCSCC3)C(=O)N(CCC3=CCCCC3)C1=C[C@H](C(C)(C)C)O[C@@H]2C,i,nt,i,nt,nt,nt
C/C(=N\Nc1ccc(Cl)c(C(=O)O)c1)c1ccc(Br)s1,i,i,i,i,26.9,i
CS(=O)(=O)Nc1ccccc1-c1ccc2nccn2c1,i,nt,i,nt,nt,nt
CN(C)/C=C1\C=C2C(=O)c3ccccc3N2C1=O,i,28,i,36,i,29
Cc1csc(SCC(=O)NCCc2ccc(Cl)cc2)n1,i,32.5,i,i,i,i
COc1cccc(C(=O)CN2CCN(S(=O)(=O)c3ccc(Br)cc3)CC2)c1,nt,29,nt,i,i,i
O=S1(=O)N[C@@H](Cc2ccccc2)COc2cccc(NCCCN3CCOCC3)c21,i,nt,i,nt,nt,nt
C/C(=N\OC(=O)c1ccc(Cl)c(Cl)c1)c1sc(C)nc1C,i,i,i,i,34,i
Cc1ccc(C(=O)O/N=C(\N)c2ccccn2)cc1C,i,i,i,i,i,i
Cc1cc(NS(=O)(=O)c2ccc(NC(=S)NC(=O)c3ccc(F)cc3)cc2)no1,i,i,i,i,i,i
CCOc1ccc(S(=O)(=O)Nc2ncn[nH]2)cc1,i,i,i,i,i,i
Cc1ccc(C(=O)CCC(=O)OCC(=O)Nc2ccccc2SCC#N)cc1,i,i,i,i,27,i
O=C(c1ccc(Oc2cc(Cl)cc(Cl)c2)o1)N1CCCCC1,i,i,i,i,32.0,i
CC(C)[C@H](NC(=O)c1ccccc1)C(=O)N1CCC[C@H]1C(=O)NCCc1ccccc1Cl,i,nt,i,nt,nt,nt
CCCN1CCCCC(NC(=O)c2ccc(-c3ccccc3)cc2)C1=O (stereo not drawn),i,nt,i,nt,nt,nt
Nc1c(/C=C2/C=CC(=O)C(O)=C2)c(=O)nc2sc(CC(=O)N3CCOCC3)nn12,i,26,i,i,nt,i
